The term solubility denotes how much of the substance goes into solution per volume. A low value points to little dissolved substance. Broadly, the IC50 is the concentration at which inhibition is half-maximal.

This is an account of results in ChEMBL document CHEMBL2429843 (J Med Chem, 2013).

System in one data set: not listed separately
Put plainly: Aqueous solubility of the compound. Format: physicochemical. The settings on record: buffer.
In the case of `Cc1cccc2nc[nH]c(=O)c12`, the solubility was over 500 µM.

Regarding `COc1ccc(-c2n[nH]c(N)n2)cc1`, the solubility was over 500 µM.

In turn, `c1ccc2[nH]c(-c3cnco3)cc2c1` displayed a solubility of over 500 µM.

Molecule `O=c1[nH]cnc2onc(-c3ccccc3)c12` gave a solubility of over 500 µM.

System in another data set: not listed separately
The data set can be described thus: Selectivity ratio of IC50 for Staphylococcus aureus TrmD to IC50 for Escherichia coli TrmD.
Settings: not given
On to `NC1CN(Cc2ccc(CNC(=O)c3csc4nc[nH]c(=O)c34)cc2)C1`, for which the Ratio IC50 was 5.

Turning to `O=C(NCc1ccc(CN2CC[C@@H](O)C2)cc1)c1csc2nc[nH]c(=O)c12`, the Ratio IC50 was 5.

For the molecule `O=C(NCc1ccc(CN2CC[C@H](O)C2)cc1)c1csc2nc[nH]c(=O)c12`, the Ratio IC50 was found to be 5.

System in another data set: not listed separately
The data set can be described thus: Selectivity ratio of IC50 for Escherichia coli TrmD to IC50 for Pseudomonas aeruginosa TrmD.
Settings: not given
`NC1CN(Cc2ccc(CNC(=O)c3csc4nc[nH]c(=O)c34)cc2)C1`: the Ratio IC50 is 10.

For the molecule `O=C(NCc1ccc(CN2CC[C@@H](O)C2)cc1)c1csc2nc[nH]c(=O)c12`, the Ratio IC50 worked out at 10.

As to `O=C(NCc1ccc(CN2CC[C@H](O)C2)cc1)c1csc2nc[nH]c(=O)c12`, the Ratio IC50 worked out at 10.

System in a further data set: not listed separately
Put plainly: Inhibition of Pseudomonas aeruginosa TrmD using S-[methyl-3H] adenosyl-L-methionine as substrate assessed as leucine-tRNA methylation after 1 hr by scintillation proximity assay.
Settings: not given
In outline: (§1)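 Radiometric SPA: TrmD in 50 mM HEPES pH 7.5 with 5 mM MgCl2 (E. coli and K. pneumoniae 10 nM, S. aureus 10 nM, P. aeruginosa 5 nM, H. influenzae 4 nM in enzyme reagent), mixed 1:1 with a reagent of 0.05 μM [3H]SAM, 2 μM unlabelled SAM and 2 μM synthetic E. coli leucine-tRNA. Compounds are 2-fold serial DMSO dilutions. Incubation is 1 h at room temperature.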
(Scintillation proximity formats need no separation of bound from free tracer.)
`NC1CN(Cc2ccc(CNC(=O)c3csc4nc[nH]c(=O)c34)cc2)C1`: the IC50 was found to be 0.25 µM.

In the case of `O=C(NCc1ccc(CN2CC[C@@H](O)C2)cc1)c1csc2nc[nH]c(=O)c12`, the IC50 worked out at 0.063 µM.

As to `O=C(NCc1ccc(CN2CC[C@H](O)C2)cc1)c1csc2nc[nH]c(=O)c12`, the IC50 was determined as 0.12 µM.

In the next data set the test system is Klebsiella pneumoniae. Put plainly: Inhibition of Klebsiella pneumoniae TrmD using S-[methyl-3H] adenosyl-L-methionine as substrate assessed as leucine-tRNA methylation after 1 hr by scintillation proximity assay.
Settings: not given
Put shortly:
as §1
With `NC1CN(Cc2ccc(CNC(=O)c3csc4nc[nH]c(=O)c34)cc2)C1`, the IC50 was 1.3 µM.

For `O=C(NCc1ccc(CN2CC[C@@H](O)C2)cc1)c1csc2nc[nH]c(=O)c12`, the IC50 turned out to be 0.51 µM.

As to `O=C(NCc1ccc(CN2CC[C@H](O)C2)cc1)c1csc2nc[nH]c(=O)c12`, the IC50 was 0.63 µM.

System in the next data set: not listed separately
The data set can be described thus: Inhibition of Acinetobacter baumannii TrmD using S-[methyl-3H] adenosyl-L-methionine as substrate assessed as leucine-tRNA methylation after 1 hr by scintillation proximity assay.
Settings: not given
`NC1CN(Cc2ccc(CNC(=O)c3csc4nc[nH]c(=O)c34)cc2)C1`: the IC50 is 1.3 µM.

On to `O=C(NCc1ccc(CN2CC[C@@H](O)C2)cc1)c1csc2nc[nH]c(=O)c12`, for which the IC50 stood at 0.24 µM.

As to `O=C(NCc1ccc(CN2CC[C@H](O)C2)cc1)c1csc2nc[nH]c(=O)c12`, the IC50 came to 0.63 µM.

System in another data set: not listed separately
Put plainly: Inhibition of Haemophilus influenzae TrmD using S-[methyl-3H] adenosyl-L-methionine as substrate assessed as leucine-tRNA methylation after 1 hr by scintillation proximity assay.
Settings: not given
Put shortly: as §1
On to `NC1CN(Cc2ccc(CNC(=O)c3csc4nc[nH]c(=O)c34)cc2)C1`, for which the IC50 turned out to be 0.33 µM.

For `O=C(NCc1ccc(CN2CC[C@@H](O)C2)cc1)c1csc2nc[nH]c(=O)c12`, the IC50 amounted to 0.42 µM.

Turning to `O=C(NCc1ccc(CN2CC[C@H](O)C2)cc1)c1csc2nc[nH]c(=O)c12`, the IC50 came out at 0.6 µM.

As to `O=c1[nH]cnc2onc(-c3ccccc3)c12`, the IC50 came out at 1.1 µM.

For `O=C(NCc1ccc(CNCCO)cc1)c1csc2nc[nH]c(=O)c12`, the IC50 stood at 1.2 µM.

On to `O=C(NCc1ccc(CN2CCCC2)cc1)c1csc2nc[nH]c(=O)c12`, for which the IC50 turned out to be 1.1 µM.

Regarding `N=C(N)c1ccc(CNC(=O)c2csc3nc[nH]c(=O)c23)cc1`, the IC50 stood at 1.1 µM.

On to `O=c1[nH]cnc2[nH]cc(-c3ccccc3)c12`, for which the IC50 came to 17 µM.

Take `O=C(NCc1ccccc1)c1csc2nc[nH]c(=O)c12`: the IC50 amounted to 2.6 µM.

System in another data set: not listed separately
The data set can be described thus: Inhibition of Staphylococcus aureus TrmD using S-[methyl-3H] adenosyl-L-methionine as substrate assessed as leucine-tRNA methylation after 1 hr by scintillation proximity assay.
Settings: not given
Put shortly:
as §1
As for `NC1CN(Cc2ccc(CNC(=O)c3csc4nc[nH]c(=O)c34)cc2)C1`, the IC50 turned out to be 1.8 µM.

For `O=C(NCc1ccc(CN2CC[C@@H](O)C2)cc1)c1csc2nc[nH]c(=O)c12`, the IC50 was found to be 2.7 µM.

For the molecule `O=C(NCc1ccc(CN2CC[C@H](O)C2)cc1)c1csc2nc[nH]c(=O)c12`, the IC50 is 6.3 µM.

For the molecule `O=c1[nH]cnc2onc(-c3ccccc3)c12`, the IC50 was 6.7 µM.

On to `O=C(NCc1ccc(CNCCO)cc1)c1csc2nc[nH]c(=O)c12`, for which the IC50 is 1.8 µM.

`O=C(NCc1ccc(CN2CCCC2)cc1)c1csc2nc[nH]c(=O)c12`: the IC50 is 4.7 µM.

Regarding `N=C(N)c1ccc(CNC(=O)c2csc3nc[nH]c(=O)c23)cc1`, the IC50 turned out to be 5.5 µM.

For `O=c1[nH]cnc2[nH]cc(-c3ccccc3)c12`, the IC50 came to 2.3 µM.

Consider `O=C(NCc1ccccc1)c1csc2nc[nH]c(=O)c12`, for which the IC50 worked out at 64 µM.

System in a further data set: not listed separately
The data set can be described thus: Inhibition of Escherichia coli TrmD using S-[methyl-3H] adenosyl-L-methionine as substrate assessed as leucine-tRNA methylation after 1 hr by scintillation proximity assay.
Settings: not given
In outline:
as §1
For the molecule `NC1CN(Cc2ccc(CNC(=O)c3csc4nc[nH]c(=O)c34)cc2)C1`, the IC50 is 0.33 µM.

Turning to `O=C(NCc1ccc(CN2CC[C@@H](O)C2)cc1)c1csc2nc[nH]c(=O)c12`, the IC50 came to 0.29 µM.

Consider `O=C(NCc1ccc(CN2CC[C@H](O)C2)cc1)c1csc2nc[nH]c(=O)c12`, for which the IC50 was found to be 0.4 µM.

Turning to `O=c1[nH]cnc2onc(-c3ccccc3)c12`, the IC50 turned out to be 4.8 µM.

On to `O=C(NCc1ccc(CNCCO)cc1)c1csc2nc[nH]c(=O)c12`, for which the IC50 is 0.89 µM.

As for `O=C(NCc1ccc(CN2CCCC2)cc1)c1csc2nc[nH]c(=O)c12`, the IC50 amounted to 0.67 µM.

Regarding `N=C(N)c1ccc(CNC(=O)c2csc3nc[nH]c(=O)c23)cc1`, the IC50 stood at 0.9 µM.

In the case of `O=c1[nH]cnc2[nH]cc(-c3ccccc3)c12`, the IC50 was 98 µM.

In the case of `O=C(NCc1ccccc1)c1csc2nc[nH]c(=O)c12`, the IC50 worked out at 6.5 µM.
